Source: ChEMBL document CHEMBL4814077, “Discovery of Surfactins as Inhibitors of MicroRNA Processing Using Cat-ELCCA” (ACS Med Chem Lett, 2021)
Activity calls are given as the source filed them. The calls are words filed in the database; no cut-off is given here. *1 amine or outer side, *2 acyl side, *3 side chain or, on linkers, in order; H or OH if unused. Where a SMILES comes first, the peptide text is derived from it. Bridges are numbered along the chain shown (N, C = ends). The star is where a group is joined. ξ: configuration not given here. Pentadecanoyl(3ξ-OH,15-Gua) = N=C(N)NCCCCCCCCCCCCC(O)CC(=O)*; X1 = CCC(C)CCCCCCCCC(CC(=O)[*:1])O[*:2]; X7 = CC(C)CCCCCCCCCC(CC(=O)[*:1])O[*:2]; X3 = CC(C)CCCCCCCCC(CC(=O)[*:1])O[*:2]; X5 = CCC(C)CCCCCCC(CC(=O)[*:1])O[*:2]; X2 = CCCCCCCCCCCC(CC(=O)[*:1])O[*:2]; X4 = CCCCCCCCCCC(CC(=O)[*:1])O[*:2]; X6 = CCCCCCCCCC(CC(=O)[*:1])O[*:2]

Tests used:
microRNA 21 [1] = test: Inhibition of Dicer-mediated pre-miRNA-21 (unknown origin) processing using […] as substrate incubated for 15 mins by cat-ELCCA assay; assay type: nucleic-acid assay
In short: (§1)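 Cat-ELCCA format with immobilized pre-miRNA (pre-miR-21, or pre-let-7d as a related control substrate) processed by excess Dicer. Integrity of the terminal loop is read by trans-cyclooctene/methyltetrazine click ligation of modified HRP, giving chemiluminescent signal amplification. Assay buffer contains detergent. Dose–response curves give IC50 values reported as 95% confidence intervals.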

Pre-let-7d miRNA [2] = test: Inhibition of Dicer-mediated pre-let-7d miRNA (unknown origin) processing using […] as substrate incubated for 15 mins by cat-ELCCA assay; assay type: nucleic-acid assay; in short: as §1
microRNA 21 [3] = test: Binding affinity to pre-miRNA-21 (unknown origin) by SPR assay; assay type: nucleic-acid assay
microRNA 21 [4] = test: Inhibition of pre-miRNA-21 maturation in human HeLa cells transfected with firefly luciferase reporter gene assessed as reduction in luciferase gene expression at 100 uM incubated for 48 hrs by pmiRGlo-dual luciferase reporter assay; assay type: cell-based
In short: (§2)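 HeLa cells transiently transfected with pmiRGLO dual-luciferase reporters carrying miRNA target sites (miR-21 or let-7d) in the firefly luciferase 3′ UTR. Cells treated at 100 μM; luminescence read after 48 h. miR-21 mismatch reporter and empty-vector controls were included. Significance given as p values.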

HeLa = test: Cytotoxicity against human HeLa cells assessed as reduction in cell viability at 100 uM incubated for 48 hrs by CellTiter Glo assay; assay type: cell-based
Pre-let-7d miRNA [5] = test: Inhibition of pre-let-7d miRNA maturation in human HeLa cells transfected with firefly luciferase reporter gene assessed as reduction in luciferase gene expression at 100 uM incubated for 48 hrs by pmiRGlo-dual luciferase reporter assay; assay type: cell-based; in short: as §2
microRNA 21 [6] = test: Inhibition of pre-miRNA-21 (unknown origin) assessed as reduction in miRNA/Dicer interaction at 10 to 120 uM incubated for 40 mins by EMSA assay; assay type: nucleic-acid assay; conditions: dose 10-120 µM
Pre-let-7d miRNA [7] = test: Binding affinity to pre-let-7d miRNA (unknown origin) by SPR assay; assay type: nucleic-acid assay

SMILES	inhibition (microRNA 21 [1])	inhibition (Pre-let-7d miRNA [2])	IC50 (microRNA 21 [1]) [µM]	Kd (microRNA 21 [3]) [µM]	inhibition (microRNA 21 [4])	IC50 (Pre-let-7d miRNA [2]) [µM]	Activity (HeLa)	inhibition (Pre-let-7d miRNA [5])	inhibition (microRNA 21 [6])	Kd (Pre-let-7d miRNA [7]) [µM]
CC(C)[C@@H]1NC(=O)[C@@H](C(C)C)NC(=O)[C@@H](NC(=O)CC(O)CCCCCCCCCCCCNC(=N)N)[C@@H](C)OC(=O)[C@@H](C)NC(=O)[C@@H](CC(N)=O)NC(=O)[C@@H]([C@H](C)O)NC1=O (stereo partly drawn)	inactive	inactive								
CCC(C)CCCCCCCCC1CC(=O)N[C@@H](CCC(=O)O)C(=O)N[C@@H](CC(C)C)C(=O)N[C@@H](CC(C)C)C(=O)N[C@@H](C(C)C)C(=O)N[C@@H](CC(=O)O)C(=O)N[C@@H](CC(C)C)C(=O)N[C@@H](CC(C)C)C(=O)O1 (stereo partly drawn) (ELLVDLL; linker N-C via X1)	Dose-Dependent Effect	Dose-Dependent Effect	38	0.78	Active	54	Toxic	inactive	inactive	1.2
CCCCCCCCCCCC1CC(=O)N[C@@H](CCC(=O)O)C(=O)N[C@@H](CC(C)C)C(=O)N[C@@H](CC(C)C)C(=O)N[C@@H](C(C)C)C(=O)N[C@@H](CC(=O)O)C(=O)N[C@@H](CC(C)C)C(=O)N[C@@H](CC(C)C)C(=O)O1 (stereo partly drawn) (ELLVDLL; linker N-C via X2)	Dose-Dependent Effect	Dose-Dependent Effect	48	0.73		54				1.4
CC(C)CCCCCCCCC1CC(=O)N[C@@H](CCC(=O)O)C(=O)N[C@@H](CC(C)C)C(=O)N[C@@H](CC(C)C)C(=O)N[C@@H](C(C)C)C(=O)N[C@@H](CC(=O)O)C(=O)N[C@@H](CC(C)C)C(=O)N[C@@H](CC(C)C)C(=O)O1 (stereo partly drawn) (ELLVDLL; linker N-C via X3)	Dose-Dependent Effect	Dose-Dependent Effect	52	0.43		70				2.5
CCCCCCCCCCC1CC(=O)N[C@@H](CCC(=O)O)C(=O)N[C@@H](CC(C)C)C(=O)N[C@@H](CC(C)C)C(=O)N[C@@H](C(C)C)C(=O)N[C@@H](CC(=O)O)C(=O)N[C@@H](CC(C)C)C(=O)N[C@@H](CC(C)C)C(=O)O1 (stereo partly drawn) (ELLVDLL; linker N-C via X4)	Dose-Dependent Effect	Dose-Dependent Effect	71	0.38		97				0.3
CCC(C)CCCCCCC1CC(=O)N[C@@H](CCC(=O)O)C(=O)N[C@@H](CC(C)C)C(=O)N[C@@H](CC(C)C)C(=O)N[C@@H](C(C)C)C(=O)N[C@@H](CC(=O)O)C(=O)N[C@@H](CC(C)C)C(=O)N[C@@H](CC(C)C)C(=O)O1 (stereo partly drawn) (ELLVDLL; linker N-C via X5)			> 200			> 200				
CCCCCCCCCC1CC(=O)N[C@@H](CCC(=O)O)C(=O)N[C@@H](CC(C)C)C(=O)N[C@@H](CC(C)C)C(=O)N[C@@H](C(C)C)C(=O)N[C@@H](CC(=O)O)C(=O)N[C@@H](CC(C)C)C(=O)N[C@@H](CC(C)C)C(=O)O1 (stereo partly drawn) (ELLVDLL; linker N-C via X6)			> 200			> 200				
CC(C)CCCCCCCCCC1CC(=O)N[C@@H](CCC(=O)O)C(=O)N[C@@H](CC(C)C)C(=O)N[C@@H](CC(C)C)C(=O)N[C@@H](C(C)C)C(=O)N[C@@H](CC(=O)O)C(=O)N[C@@H](CC(C)C)C(=O)N[C@@H](CC(C)C)C(=O)O1 (stereo partly drawn) (ELLVDLL; linker N-C via X7)	inactive	inactive								
CC1NC(=O)C(CCC(N)=O)NC(=O)C(C(C)O)NC(=O)C(C(C)C)NC(=O)C(C(C)C)NC(=O)C(NC(=O)CC(O)CCCCCCCCCCCCNC(=N)N)C(C)OC1=O (stereo not drawn) ({Pentadecanoyl(3ξ-OH,15-Gua)}-TVVTQA; ester 1-C; configuration not given here)	inactive	inactive								
